Data set [1] is described as follows: Cytotoxicity against human HeLa cells assessed as decrease in cell viability after 72 hrs by MTT assay. It is filed as cell-based. The method, boiled down: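 HeLa monolayers exposed to a range of compound concentrations at 37 °C, 5% CO2. Morphology (rounding, shrinking, detachment) checked by light microscopy at 24, 48 and 72 h. Viability measured by MTT colorimetry. CC50 is the concentration that lowered control absorbance by 50%.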
(Tetrazolium assays rely on reduction of a dye to a coloured formazan, in cell work by metabolically active cells.)

The test system of data set [2] is rhinovirus A39. Put plainly: Antiviral activity against Human rhinovirus serotype 39 infected in human HeLa cells assessed as reduction in virus-induced cytopathic effect after 24 to 36 hrs by MTT assay. It is filed as functional, organism-based. Conditions: Rhinovirus A. The method, boiled down: (§1)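 HeLa (Ohio) monolayers in DMEM with 1% nonessential amino acids and 10% fetal calf serum, infected at MOI 1, then given serial compound dilutions. Incubation 24−36 h at 33 °C, 3% CO2, until control CPE was almost total. Multicycle CPE reduction read by MTT. EC50 (50% CPE inhibition) taken from dose−response curves by linear regression. Pleconaril served as reference.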
A general note: Cytopathic effects are the visible damage that an infection or toxin causes in cultured cells.

In data set [3] the test system is rhinovirus B14. Put plainly: Antiviral activity against Human rhinovirus serotype 14 infected in human HeLa cells assessed as reduction in virus-induced cytopathic effect after 24 to 36 hrs by MTT assay. The data set is classed as functional, organism-based. The note with it: Rhinovirus B. The method, boiled down: as §1
Data set [4] is described as follows: Selectivity index, ratio of CC50 for human HeLa cells to EC50 for Human rhinovirus serotype 39 infected in human HeLa cells. The data set is classed as toxicity, cell-based. The note with it: read-out: Ratio CC50/EC50. The gist of the method:
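Selectivity index computed as CC50 (MTT, uninfected HeLa) divided by EC50 (MTT, HRV39 CPE reduction in HeLa at MOI 1, 24−36 h at 33 °C).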

The target of data set [5] is T1, VP1 capsid protein (Human rhinovirus sp.) (UniProt Q7T664).
T1 sequence (whole entry): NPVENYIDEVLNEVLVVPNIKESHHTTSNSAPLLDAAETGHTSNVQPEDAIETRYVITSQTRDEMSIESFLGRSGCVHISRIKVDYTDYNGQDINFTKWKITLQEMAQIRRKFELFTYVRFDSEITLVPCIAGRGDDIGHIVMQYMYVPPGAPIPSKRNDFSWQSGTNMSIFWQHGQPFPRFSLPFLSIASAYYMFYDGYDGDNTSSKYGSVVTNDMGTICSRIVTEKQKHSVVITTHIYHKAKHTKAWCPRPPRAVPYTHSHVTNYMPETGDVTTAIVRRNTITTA
Put plainly: Inhibition of Human rhinovirus serotype 39 capsid infected in human HeLa cells assessed as reduction in virus-induced cytopathic effect at 5 ug/ml treated with virus inoculum measured after 24 to 36 hrs relative to control. The data set is classed as cell-based. The note with it: rhinovirus A39. The method, boiled down:
(§2)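 HeLa (Ohio strain) monolayers in 24-well plates (DMEM, 10% fetal calf serum) infected with ATCC HRV39 (working stock prepared as cell lysate). Compound at 5 μg/mL added before (−1 h), at (0 h) or after infection. Cells incubated in CO2 atmosphere for 24–36 h, then washed twice with HBSS. Virus yield inhibition (%) determined by virus-cell-based CPE reduction assay in HeLa cells. Pirodavir (5 μg/mL) served as positive control.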

Data set [6] has as its target T1, VP1 capsid protein (Human rhinovirus sp.). Put plainly: Inhibition of Human rhinovirus serotype 39 capsid infected in human HeLa cells assessed as reduction in virus-induced cytopathic effect at 5 ug/ml treated 1 hr post viral infection measured after 24 to 36 hrs relative to control. It is filed as cell-based. Conditions: rhinovirus A39. The gist of the method: as §2

The target is the same in data set [7]. Put plainly: Inhibition of Human rhinovirus serotype 39 capsid infected in human HeLa cells assessed as reduction in virus-induced cytopathic effect at 5 ug/ml treated 3 hrs post viral infection measured after 24 to 36 hrs relative to control. It is filed as cell-based. Conditions: rhinovirus A39. The method, boiled down:
as §2

The target is the same in data set [8]. The experiment in a line: Inhibition of Human rhinovirus serotype 39 capsid infected in human HeLa cells assessed as reduction in virus-induced cytopathic effect at 5 ug/ml treated 2 hrs post viral infection measured after 24 to 36 hrs relative to control. It is filed as cell-based. Conditions: rhinovirus A39. The gist of the method:
as §2

Data set [9] shares this target. Put plainly: Inhibition of Human rhinovirus serotype 39 capsid infected in human HeLa cells assessed as reduction in virus-induced cytopathic effect at 5 ug/ml treated 1 hr prior to viral infection measured 24 to 36 hrs post viral infection relative to control. Conditions: rhinovirus A39. The data set is classed as cell-based. The method, boiled down:
as §2

Activity calls are given as the source filed them. The rule behind the calls is not given here.

The CC50 is the concentration at which the toxic effect on the cells reaches its halfway point. What is called EC50 is the concentration giving half of the maximal effect. What is called inhibition is the relative decrease from the control value, in per cent.

Take `CC(C)[C@@H]1CCC(C=O)=C[C@H]1O`: in data set [1], the cytotoxic concentration (CC50) at 72 h stood at 47.6 µM. Also, the EC50 in data set [2] and in [3] was above 47.6 µM each time.

`C=C[C@H](O)C#CC#CC/C=C\CCCCCCCCO`: the half-maximal cytotoxic concentration (CC50) at 72 h in data set [1] came out at 14.6 µM. In addition, the EC50 in [2] was 1.8 µM; in data set [3], above 14.6 µM. Also, in data set [4], the selectivity ratio is 8.1.

For `C=CC(O)C#CC#C/C=C/C(O)CCCCCCCCO` (configuration not stated), in data set [1], the cytotoxic concentration (CC50) at 72 h was 107 µM. In addition, the half-maximal effective concentration (EC50) in data set [2] and in data set [3] was above 107 µM in each case.

`CCOC(=O)c1ccc(OCCC2CCN(c3ccc(C)nn3)CC2)cc1`: the inhibition entry in data set [5] is “Active”.

For the compound `C/C=C(/C)C(=O)OC/C=C/c1ccc(OC)c(OC)c1`, the CC50 at 72 h in data set [1] stood at 453 µM. Further, the EC50 in data set [2] and in [3] was above 453 µM throughout.

On to `C/C=C(/C)C(=O)OC/C=C/c1ccc(OC)cc1`, for which the half-maximal cytotoxic concentration (CC50) at 72 h in [1] was 248 µM. Besides, the EC50 in data set [2] is 30.9 µM; in data set [3], above 248 µM. The selectivity ratio in data set [4] worked out at 8.

`C/C=C(/C)C(=O)OC/C(=C/C)C(=O)OC/C=C/c1ccc(OC)cc1`: the cytotoxic concentration (CC50) at 72 h in [1] was determined as 36.3 µM. For the same compound, the EC50 in [2] and in data set [3] was above 36.3 µM each time.

For `Cc1cc(CCCOc2c(C)cc(-c3noc(C(F)(F)F)n3)cc2C)on1` [PLECONARIL], the CC50 at 72 h in data set [1] is 131 µM. Further, the EC50 in data set [2] is 0.1 µM; in data set [3], 0.3 µM.

For `CC(C)CC(=O)OC/C=C/c1ccccc1`, in data set [1], the CC50 at 72 h amounted to 142 µM. In addition, the concentration for a half-maximal effect (EC50) in [2] and in data set [3] was above 142 µM each time.

For the compound `COc1ccc(/C=C/CO)cc1`, the CC50 at 72 h in data set [1] was found to be 189 µM. For the same compound, the EC50 in data set [2] and in data set [3] was above 189 µM each time.

With `COc1ccc(/C=C/CO)cc1OC`, the CC50 at 72 h in [1] was found to be 160 µM. Moreover, the EC50 in [2] and in data set [3] was above 160 µM each time.

As for `C/C=C(/C)C(=O)OC/C(=C/C)C(=O)OC/C=C/c1ccc(OC)c(OC)c1`, the inhibition in [6] was 78%; in data set [5] it was 90%; in data set [7], 50%; in data set [8], 65%; in data set [9] it was 100%. For the same compound, the CC50 at 72 h in [1] stood at 20.3 µM. Further, the results for the EC50 in data set [2] and in [3] were 2.4 µM and above 20.3 µM, respectively. For the same compound, in data set [4], the selectivity ratio was determined as 8.4.

These data come from ChEMBL document CHEMBL4130511, “Phenylpropenoids from Bupleurum fruticosum as Anti-Human Rhinovirus Species A Selective Capsid Binders” (J Nat Prod, 2017).
